High-throughput results as filed in PubChem.
In the library only some 11% were active in any assay of this set; here they are far more common.
L major viab = inhibitors of Leishmania major promastigote growth; Leishmania major promastigotes, resazurin fluorescence viability; inhibition, % at 10 µM; 200,000 compounds, 9% hits;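 also: promastigotes grown with compound for 44 hours at 28 °C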
Diaph act CS = counter-screen for diaphorase-based assays: diaphorase activators and chemical reducers; Diaphorase/resazurin coupled assay, resorufin fluorescence, 16 min; active compounds read high; 1 = vehicle wells, 0 = NADH-free wells; activation factor at 20 µM; 190,000 compounds, 0.005% hits; AID 1229;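 active = diaphorase activity raised at least twofold by the compound at 20 µM; inactive = activation factor below 2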
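Material: purified diaphorase enzyme from Clostridium kluyveri; Also added: 0.114 mM NADH and 0.1 mM resazurin, final amounts; Doses: single compound dose of 20 µM, 1% DMSO final; Times: 16 min enzyme reaction, ambient temperature; Detection: resorufin fluorescence, excitation 544 nm, emission 590 nm; Measure: increased resorufin signal from activators or reducing compounds.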
WT yeast gro inh = growth inhibition of WT yeast, mitochondrial fusion screen. mitochondrial fusion phenotypic screen, WT strain. inhibition, % at 10 µM. 190,000 compounds, 2.1% hits. AID 1362; in the data active = inhibition above about 58%; tested in S. cerevisiae
G6PDH CS = L. mesenteroides G6PDH inhibition counter-screen | Purified L. mesenteroides G6PDH, diaphorase/resazurin coupled fluorescence, 45 min | inhibition, % at 5 µM | 200,000 compounds, 0.12% hits | AID 1020
Diaph inh CS = counter-screen for diaphorase-based assays: diaphorase inhibitors and chemical oxidizers | inhibition, % at 20 µM | 190,000 compounds, 0.69% hits | AID 1217 | diaphorase resazurin-to-resorufin fluorescence, NADH, 16 min; bacterial (C. kluyveri) enzyme, not human;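 active = primary screen inhibition at 20 µM above a set limit, cut at about 50% in these data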;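 also: plate controls were DMSO with full reaction for no effect and wells lacking NADH for full effect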
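Test system: bacterial diaphorase enzyme (C. kluyveri); Quantity: 0.14 U/mL diaphorase, enzyme working solution; Times: reaction incubation of 16 min at room temperature; Measured by: fluorescence of resorufin formed from resazurin, Ex 544/Em 590 nm; Benchmarks: positive control minus NADH, DMSO neutral control.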
* hit, by the source's call. Rule as the data show it, unless noted: active = inhibition above about 50%; inactive = the rest.

Results for Nc1ccc(O)cc1C(=O)OCC(=O)c1ccc(C2CCCCC2)cc1 ?
L major viab: 60*; Diaph act CS: 0.7; WT yeast gro inh: -11; G6PDH CS: 6; Diaph inh CS: 33

Results for CCOc1ccc(-c2cc(C(=O)NCC3CCCO3)c3ccccc3n2)cc1 (centres undefined) ?
L major viab: 41; Diaph act CS: 0.9; WT yeast gro inh: 5; G6PDH CS: -9; Diaph inh CS: 15

How did COCCCNC(=O)c1cccc(C(=O)NCCCOC)c1 do in these assays?
L major viab: -3; Diaph act CS: 0.8; WT yeast gro inh: 66*; G6PDH CS: 4; Diaph inh CS: 15

How did Cc1ccc2nc(-c3cccnc3)cc(C(=O)N3CCN(c4ccc([N+](=O)[O-])cc4)CC3)c2c1 do in these assays?
L major viab: 16; Diaph act CS: 0.9; WT yeast gro inh: 2; G6PDH CS: 10; Diaph inh CS: 10

What do the screens show for `Cc1[nH]c2ccccc2c1C(=O)COC(=O)C1CCC(=O)N1` (centres undefined)?
L major viab: 7; Diaph act CS: 0.8; WT yeast gro inh: 0; G6PDH CS: 1; Diaph inh CS: 15

Results for COc1cc(/C=N/N=C(N)N)ccc1OCc1ccccc1Cl ?
L major viab: 101*; Diaph act CS: 1; WT yeast gro inh: 21; G6PDH CS: 7; Diaph inh CS: 0

Results for CC(OC(=O)c1ccccc1NCc1ccco1)C(=O)Nc1ncc(Cl)cc1Cl (centres undefined) ?
L major viab: -5; Diaph act CS: 0.9; WT yeast gro inh: 11; G6PDH CS: 11; Diaph inh CS: 12

How did Cc1cc(-c2nn3c(C)nnc3s2)ccc1NC(=O)C(C)(C)C do in these assays?
L major viab: 2

How did CCCCC(=O)NCc1ccccc1Cl do in these assays?
L major viab: 4; Diaph act CS: 1; WT yeast gro inh: -5; G6PDH CS: 19; Diaph inh CS: 0

Results for Cc1cccc(/C=N/N2CCN(c3ccccc3)CC2)c1 ?
L major viab: -6; Diaph act CS: 0.9; WT yeast gro inh: -1; G6PDH CS: -5; Diaph inh CS: 7

What do the screens show for `Cc1ccc(SCC(=O)NN2C(=O)c3ccccc3C2=O)cc1`?
L major viab: -8; Diaph act CS: 1; WT yeast gro inh: 0; G6PDH CS: 22; Diaph inh CS: 0

What do the screens show for `NNC(=O)Nc1cccc(C(F)(F)F)c1`?
L major viab: -2; Diaph act CS: 1.2; WT yeast gro inh: -1; G6PDH CS: 12; Diaph inh CS: -15

What do the screens show for `Cc1ccc(O)c(-c2cc(-c3ccccc3[N+](=O)[O-])[nH]n2)c1`?
L major viab: 57*; Diaph act CS: 0.8; WT yeast gro inh: 58; G6PDH CS: -23; Diaph inh CS: 23

Results for Cn1nc([N+](=O)[O-])nc1Oc1ccc(C(C)(C)C)cc1 ?
L major viab: 22; Diaph act CS: 0.9; WT yeast gro inh: -7; G6PDH CS: -2; Diaph inh CS: 10

Results for CCOC(=O)C1=C(C)NC(SCC(=O)Nc2cc(C)on2)=C(C#N)C1c1cccs1 (centres undefined) ?
L major viab: 60*; Diaph act CS: 0.8; WT yeast gro inh: 4; G6PDH CS: 6; Diaph inh CS: 22

What do the screens show for `COc1n[nH]c(C(=O)NCc2ccccc2)c1[N+](=O)[O-]`?
L major viab: -4; Diaph act CS: 0.9; WT yeast gro inh: -15; G6PDH CS: 4; Diaph inh CS: 9

How did COc1ccc(NC(=O)CSc2nnc(NC(=O)c3ccc(S(=O)(=O)N4CCOCC4)cc3)s2)cc1 do in these assays?
L major viab: 76*; Diaph act CS: 1.1; WT yeast gro inh: -2; G6PDH CS: 1; Diaph inh CS: -9

How did CCOC(=O)c1ccc(NC(=S)NCCCN2CCN(C3CCCCC3)CC2)cc1 do in these assays?
L major viab: 53*; Diaph act CS: 0.9; WT yeast gro inh: -8; G6PDH CS: 1; Diaph inh CS: 10

What do the screens show for `O=C(O)CC/C(=N\NC(=O)c1ccccc1Br)c1ccccc1`?
L major viab: -9; Diaph act CS: 0.9; WT yeast gro inh: 5; G6PDH CS: 12; Diaph inh CS: 9

How did C=CCn1c(=O)c2c3c(sc2n2c(Nc4ccccc4)nnc12)CCCC3 do in these assays?
L major viab: 52*; Diaph act CS: 0.9; WT yeast gro inh: 22; G6PDH CS: 0; Diaph inh CS: 15

How did Cc1ccc(CNCCC2=CCCCC2)cc1 do in these assays?
L major viab: 70*; Diaph act CS: 0.8; WT yeast gro inh: 6; G6PDH CS: -3; Diaph inh CS: 21

Results for O=C(CCCCCN1C(=O)c2ccccc2C1=O)Nc1ccc(S(=O)(=O)N2CCCCC2)cc1 ?
L major viab: 35; Diaph act CS: 0.7; WT yeast gro inh: 68*; G6PDH CS: -8; Diaph inh CS: 30

What do the screens show for `CC(C)=NOC(=O)c1ccc(-c2ccccc2)cc1`?
L major viab: 33; Diaph act CS: 0.8; WT yeast gro inh: 16; G6PDH CS: 0; Diaph inh CS: 16

What do the screens show for `Cc1ccccc1-n1c(Cn2c(=O)sc3ccccc32)nnc1SCC(=O)NCC1CCCO1` (centres undefined)?
L major viab: -8; Diaph act CS: 0.8; WT yeast gro inh: 15; G6PDH CS: 7; Diaph inh CS: 21

How did c1ccc(-c2cn(-c3ccccc3)c3[n+]2CCS3)cc1 do in these assays?
L major viab: 17; Diaph act CS: 1; WT yeast gro inh: 28; G6PDH CS: 3; Diaph inh CS: 1

Results for Cc1cccc(C)c1Nc1nnc(SCC(=O)Nc2cc(S(=O)(=O)N3CCCCC3)ccc2Cl)s1 ?
L major viab: 50*; Diaph act CS: 0.8; WT yeast gro inh: -3; G6PDH CS: -19; Diaph inh CS: 18

Results for Cc1c([N+](=O)[O-])cc(C(=O)Nc2ccc(Cc3ccncc3)cc2)cc1[N+](=O)[O-] ?
L major viab: 99*; Diaph act CS: 0.9; WT yeast gro inh: 38; G6PDH CS: -11; Diaph inh CS: 13

How did CCOC(=O)c1c(C)[nH]c(C)c1C(=O)COC(=O)c1ccc(Cl)c(S(=O)(=O)NCc2ccccc2)c1 do in these assays?
L major viab: 16; Diaph act CS: 0.9; WT yeast gro inh: -2; G6PDH CS: 2; Diaph inh CS: 12

How did COc1ccc(CC(=O)NNC(=O)c2cnccn2)cc1 do in these assays?
L major viab: -6; Diaph act CS: 0.7; WT yeast gro inh: 8; G6PDH CS: 8; Diaph inh CS: 26

Results for Cc1ccc(C)c(NC(=S)c2ccccn2)c1 ?
L major viab: 98*; Diaph act CS: 0.9; WT yeast gro inh: 64; G6PDH CS: 8; Diaph inh CS: 10

Results for CC(=O)c1ccc(NC(=O)C(C)Nc2ccc(Cl)cc2)cc1 (centres undefined) ?
L major viab: 8; Diaph act CS: 1; WT yeast gro inh: -57; G6PDH CS: -1; Diaph inh CS: 4
